The text below walks through data of ChEMBL document CHEMBL1157968, “Chemical and cytotoxic constituents from the leaves of Cinnamomum kotoense” (2006).

Molecules are shown by their SMILES.

Holding throughout (type): functional
The subject of assay [1] is HeLa. The assay can be described thus: Cell cycle arrest in human HeLa cells pretreated with 10 mM glutathione ethyl ester for 1 hr assessed as subG1 phase accumulation at 100 uM after 24 hrs by FACS. In short, it runs like this:
(§1)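 HeLa cells pretreated for 1 h with the listed agent (10 mM GSH ethyl ester, 10 µM dexamethasone, 10 µM pifithrin, 100 µM Boc-Asp(OMe)-fmk or 5 µM cyclosporin A), then given 100 µM compound for 24 h. Cells fixed in PBS-MeOH, stained with PI/RNase and analysed by flow cytometry for DNA content. At least three experiments, one representative shown.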
In general terms: A flow cytometer gives signals particle by particle.

Assay [2] concerns HeLa. The assay can be described thus: Cell cycle arrest in human HeLa cells assessed as G1 phase accumulation at 100 uM after 24 hrs by FACS. In short, it runs like this:
(§2)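 HeLa cells seeded 5 × 10^5 per dish 48 h ahead in DMEM with 10% FCS, then exposed to compound for 24 h (DMSO 0.1% final). Adherent and floating cells pooled, fixed in PBS-MeOH (1:2) at 4 °C for at least 18 h, and stained with PI (50 µg/mL) plus RNase A for 30 min at room temperature. Flow cytometry at 488 nm excitation, doublets gated out; phase percentages taken from DNA histograms.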

Assay [3] has as its system HeLa. The assay can be described thus: Cell cycle arrest in human HeLa cells assessed as G2/M phase accumulation at 25 after 24 hrs by FACS. In short, it runs like this:
as §2

In assay [4] the test system is HeLa. The assay can be described thus: Cell cycle arrest in human HeLa cells assessed as S phase accumulation at 25 uM after 24 hrs by FACS. In short, it runs like this: as §2
Assay [5] has as its system HeLa. The assay can be described thus: Induction of apoptosis in human HeLa cells assessed as increase in intracellular nitric oxide level at 100 uM after 24 hrs by FACS relative to untreated control. In short, it runs like this:
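HeLa cells at 80% confluence were exposed to 100 µM for 1, 3 or 24 h and then stained with 1 µM DAF-2 for 10 min in the dark. After trypsinization, DAF-2 fluorescence was measured by flow cytometry and taken as fold versus untreated cells. At least three experiments.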

The test system of assay [6] is HeLa. The assay can be described thus: Cell cycle arrest in human HeLa cells assessed as S phase accumulation at 100 uM after 24 hrs by FACS. In short, it runs like this: as §2
Assay [7] deals with HeLa. The assay is described as follows: Cell cycle arrest in human HeLa cells pretreated with 10 uM pifithrin-alpha for 1 hr assessed as G2/M phase accumulation at 100 uM after 24 hrs by FACS. In short, it runs like this: as §1
Assay [8] deals with HeLa. The assay can be described thus: Induction of apoptosis in human HeLa cells assessed as increase in intracellular hydrogen peroxide level at 100 uM after 24 hrs by FACS relative to untreated control. In short, it runs like this: (§3)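 HeLa cells at 80% confluence were refed and exposed to 100 µM for 1, 3 or 24 h. They were loaded with 10 µM DCFH-DA for 30 min in the dark, trypsinized and resuspended in PBS. DCF fluorescence was measured by flow cytometry and expressed as fold versus untreated cells. At least three experiments.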

Assay [9] relates to HeLa. The assay can be described thus: Cell cycle arrest in human HeLa cells pretreated with 10 uM pifithrin-alpha for 1 hr assessed as S phase accumulation at 100 uM after 24 hrs by FACS. In short, it runs like this: as §1
Assay [10] has as its system HeLa. The assay is described as follows: Cell cycle arrest in human HeLa cells pretreated with 10 mM glutathione ethyl ester for 1 hr assessed as G1 phase accumulation at 100 uM after 24 hrs by FACS. In short, it runs like this: as §1
Assay [11] deals with HeLa. The assay is described as follows: Cell cycle arrest in human HeLa cells pretreated with 100 uM Boc-Asp(OMe)-fmk for 1 hr assessed as G1 phase accumulation at 100 uM after 24 hrs by FACS. In short, it runs like this: as §1
Assay [12] deals with HeLa. The assay can be described thus: Induction of apoptosis in human HeLa cells pretreated with 10 mM glutathione ethyl ester for 1 hr at 100 uM after 24 hrs by TUNEL assay. In short, it runs like this:
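HeLa in DMEM/10% FCS, untreated or pretreated 1 h with listed inhibitor, then 100 µM agent (0.1% DMSO final) for 24 h. Pooled cells fixed in 1% paraformaldehyde (30 min, 4 °C), 70% EtOH (30 min, −20 °C); strand breaks labelled with TdT/fluorescein-BrdUTP (1 h, 37 °C), PI/RNase counterstain; flow cytometry, % apoptotic cells; ≥3 experiments.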

Assay [13] has as its system HeLa. The assay is described as follows: Induction of apoptosis in human HeLa cells assessed as increase caspase 3/7 activities at 100 uM after 6 hrs by FACS relative to control. In short, it runs like this: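 After 3–24 h exposure at 100 µM, HeLa cells were trypsinized. 1 × 10^6 cells in DMEM were mixed 1:1 with Z-DEVD-R110 substrate reagent and incubated 1 h at 37 °C, then washed. Released R110 read per cell by flow cytometry (ex 488/em 520 nm) and expressed as fold over untreated cells. At least three runs.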

The test system of assay [14] is HeLa. The assay can be described thus: Induction of apoptosis in human HeLa cells assessed as number of cells with decreased mitochondrial membrane potential at 100 uM after 12 hrs by measuring rhodamine 123 fluorescence intensity. Further details: scale not given: the % may be the effect or the level left. In short, it runs like this: (§4)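 Cells in DMEM/10% FCS, medium renewed at 80% confluence, then 100 µM agent (0.1% DMSO final) for 1–24 h. Stained with 5 µM rhodamine 123 for 30 min in the dark, washed, trypsinized and resuspended in PBS; flow cytometry, percentage of cells with weak rhodamine 123 staining (reduced ΔΨm); at least three experiments, representative shown.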

Assay [15] deals with HeLa. The assay is described as follows: Induction of apoptosis in human HeLa cells assessed as number of cells with decreased mitochondrial membrane potential at 100 uM after 24 hrs by measuring rhodamine 123 fluorescence intensity. Further details: scale not given: the % may be the effect or the level left. In short, it runs like this:
as §4

Assay [16] relates to HeLa. The assay can be described thus: Cell cycle arrest in human HeLa cells pretreated with 10 uM Dexamethasone for 1 hr assessed as subG1 phase accumulation at 100 uM after 24 hrs by FACS. In short, it runs like this: as §1
In assay [17] the test system is HeLa. The assay is described as follows: Induction of apoptosis in human HeLa cells assessed as increase in intracellular peroxide level at 100 uM after 3 hrs by FACS relative to untreated control. In short, it runs like this:
as §3

The subject of assay [18] is HeLa. The assay is described as follows: Induction of apoptosis in human HeLa cells assessed as increase in intracellular glutathione-depleted cell population at 25 uM after 24 hrs by FACS. In short, it runs like this:
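HeLa cells at 80% confluence got fresh medium and were exposed for 24 h. Adherent and floating cells were pooled, adjusted to (1-2) × 10^6/mL and stained with 25 µM CMF-DA for 30 min at 37 °C. After washing, flow cytometry scored the percentage of GSH-negative cells. At least three experiments.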

Turning to `CCCCCCCCCCCCC/C=C(/C(=O)OC)[C@@H](O)C(C)=O` [SECOKOTOMOLIDE A], the Activity in the assay on HeLa [1] was 11.3%; in the assay with HeLa [2], 65.2%; in the assay with HeLa [3] it was 28.7%; in the assay with HeLa [4] it was 18.1%; in the assay with HeLa [6], 28.7%; with HeLa [7], 0%. Moreover, the Activity was determined as 48.5% in the assay with HeLa [9]; 80% in the assay on HeLa [10]; 60.6% with HeLa [11]; 5.43% in the assay on HeLa [12]; 75.1% in the assay with HeLa [14]; 75.1% in the assay on HeLa [15]. Besides, the Activity in the assay with HeLa [16] is 47.7%; in the assay with HeLa [18] it was 49%. In addition, the “fold change (FC)” value with HeLa [5] came to 2.1; in the assay on HeLa [8], 3.9; with HeLa [13], 5.9; with HeLa [17], 2.9.
